Measured values: ChEMBL document CHEMBL4396917, “Synthesis and biological evaluation of novel benzylidene-succinimide derivatives as noncytotoxic antiangiogenic inhibitors with anticolorectal cancer activity in vivo” (Eur J Med Chem, 2019)
Activity calls are given as the source filed them. No cut-off for these calls is given here.

Tests used:
HUVEC [1] = test: Induction of apoptosis in VEGF-stimulated HUVEC assessed as early apoptotic cells at 5 uM after 24 hrs by Annexin V-FITC/propidium iodide staining based flow cytometric analysis (reference value: 7%); assay type: cell-based; conditions: human
In short: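 HUVECs plated at 5×10^5 per well and treated 24 h with 1, 5, 10 or 20 μM. Detached and adherent cells were pooled, washed in ice-cold PBS and resuspended in fresh medium. 1×10^5 cells were stained with annexin-V-FITC in annexin-V buffer for 20 min in the dark, then PI (50 μg/mL) was added. Read-out by flow cytometry.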

HT-29 = test: Cytotoxicity against human HT-29 cells assessed as reduction in cell growth after 72 hrs by MTT assay; assay type: cell-based; conditions: HT-29, 72 h
HUVEC [2] = test: Effect on total Src expression in VEGF-induced HUVEC at 1 to 20 uM pre-incubated for 2 hrs followed by VEGF stimulation and measured after 15 mins by Western blot analysis; assay type: ADME, cell-based; conditions: human, 0.25 h
In short: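 HUVECs serum-starved overnight, pretreated with compound (methods: 1, 2.5, 5, 10 μM for 2 h; legend: 1, 5, 10, 20 μM for 1.5 h), then VEGF 50 ng/mL (methods: VEGF165, 15 min; legend: 30 min); lysates equalized by Bradford, ~20 μg protein resolved on gradient SDS-PAGE, immunoblotted, ECL detection.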

HUVEC [3] = test: Inhibition of Akt/mTOR signalling in VEGF-induced HUVEC assessed as reduction in AKT phosphorylation at Ser473 residue at 1 to 20 uM pre-incubated for 1.5 hrs followed by VEGF stimulation and measured after 30 mins by Western blot analysis; assay type: cell-based; conditions: Homo sapiens
In short: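 HUVECs were starved overnight, pretreated 1.5 h with 1, 5, 10 or 20 μM, then stimulated with VEGF (50 ng/mL) for 30 min. Lysates were equalized by Bradford assay, about 20 μg protein was resolved on gradient SDS-PAGE and immunoblotted with phospho-specific antibodies. Detection by HRP secondary antibodies and ECL.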

[4] = target: Serine/threonine-protein kinase mTOR (Homo sapiens) (UniProt P42345); test: Inhibition of mTOR (unknown origin) at 10 uM using myelin basic protein as substrate in presence of [gamma-33P]-ATP by scintillation counting analysis relative to control
In short: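 Radiometric kinase panel run by a contract lab. Kinase (5–10 mU) in 25 mM Tris pH 7.5, 0.02 mM EGTA, 0.66 mg/mL myelin basic protein, magnesium acetate and [γ-33P]-ATP (about 500 cpm/pmol). Started with Mg-ATP mix, 40 min at room temperature, stopped with 3% phosphoric acid. Spotted on P30 filters, washed in 75 mM phosphoric acid and methanol, scintillation counted. Mean ± SD of three independent experiments.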

Question: Which Activity (HUVEC [1]) does the source give for `COc1ccc(NC(=O)c2cccc(/C=C3\CC(=O)N(c4ccc(C)cc4)C3=O)c2)cc1` here?
Answer: 10.1%

Question: And the IC50 (HT-29)?
Answer: > 100 µM

Question: What about the Activity (HUVEC [2]) of the same compound?
Answer: Not Active

Question: And the inhibition (HUVEC [3])?
Answer: Active

Question: And the inhibition [4]?
Answer: 93.8%
